Results from PMC6880868 (Cancer cell, 2019).

Columns and labels:
[1] = test system: STAT1, STAT4 and other STATs; experiment: Degradation of other STAT proteins in cells; format: cell-based, human
Method in brief: (§1)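 Treated cells were lysed in cell lysis buffer, resolved by SDS-PAGE, transferred to PVDF and probed by immunoblotting.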

[2] = Body weight and signs of toxicity in efficacy experiments; format: in vivo, mice; details: all efficacy experiments
Method in brief: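 Animal weights and signs of toxicity were recorded 2–3 times per week in NOD/SCID female mice with subcutaneous xenografts. Mice received test compound or vehicle (10% PEG400 + 90% PBS) on the indicated schedules.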

mouse STAT3 protein = mouse STAT3 protein (Mus musculus, UniProt P42227); experiment: Pharmacodynamics in mouse tissues; format: in vivo, CD-1 mice; details: single dose 100 mg/kg i.v.
Sequence of mouse STAT3 protein (P42227 whole entry): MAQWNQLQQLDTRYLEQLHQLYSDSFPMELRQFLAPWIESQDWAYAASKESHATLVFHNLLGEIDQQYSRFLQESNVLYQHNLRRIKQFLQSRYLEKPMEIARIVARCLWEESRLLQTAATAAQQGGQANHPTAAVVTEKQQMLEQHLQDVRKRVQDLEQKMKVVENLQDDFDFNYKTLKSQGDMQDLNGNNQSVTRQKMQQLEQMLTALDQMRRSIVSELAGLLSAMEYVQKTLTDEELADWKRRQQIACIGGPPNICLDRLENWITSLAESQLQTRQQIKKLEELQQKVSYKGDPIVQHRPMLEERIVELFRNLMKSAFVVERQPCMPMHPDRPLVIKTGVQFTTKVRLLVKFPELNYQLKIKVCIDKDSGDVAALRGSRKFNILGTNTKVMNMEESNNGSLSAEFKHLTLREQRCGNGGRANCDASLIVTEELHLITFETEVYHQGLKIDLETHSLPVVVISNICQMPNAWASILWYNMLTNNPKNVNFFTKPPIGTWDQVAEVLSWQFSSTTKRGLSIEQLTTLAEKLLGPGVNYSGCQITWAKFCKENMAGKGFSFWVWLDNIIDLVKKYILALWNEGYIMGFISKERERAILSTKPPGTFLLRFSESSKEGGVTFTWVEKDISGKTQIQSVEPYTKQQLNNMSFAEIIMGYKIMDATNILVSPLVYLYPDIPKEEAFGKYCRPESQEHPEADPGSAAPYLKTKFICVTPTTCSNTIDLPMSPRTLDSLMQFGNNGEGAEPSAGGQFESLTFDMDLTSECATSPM
Method in brief: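 Female outbred CD-1 mice received a single i.v. dose. At set time points, liver, spleen, heart and kidney were collected and analysed by immunoblotting.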

MOLM-16 tumors = experiment: MOLM-16 xenograft efficacy; format: in vivo, NOD/SCID female mice
Method in brief: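 NOD/SCID female mice were injected subcutaneously in 5 mg/ml Matrigel with MOLM-16 (3 × 10^6), SU-DHL-1 (1 × 10^7) or SUP-M2 (1 × 10^7) cells. At about 150 mm3, mice were size-matched and randomised. Test compound or vehicle (10% PEG400 + 90% PBS) was given on the indicated schedules. Tumours were measured 2–3 times weekly, with volume = length×width²/2. TGI was calculated from group medians.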

STAT3 [3] = biological target: T1, STAT3 (Homo sapiens, UniProt P40763); experiment: STAT3 protein degradation in human cells; format: cell-based
Method in brief: as §1
Target sequence in this assay (P40763 whole entry): as the sequence (P42227 whole entry) above, with D760E counted along it

STAT6 = STAT6 (Homo sapiens, UniProt P42226); experiment: Bio-Layer Interferometry binding, STAT6
Sequence of STAT6 (P42226 113-658): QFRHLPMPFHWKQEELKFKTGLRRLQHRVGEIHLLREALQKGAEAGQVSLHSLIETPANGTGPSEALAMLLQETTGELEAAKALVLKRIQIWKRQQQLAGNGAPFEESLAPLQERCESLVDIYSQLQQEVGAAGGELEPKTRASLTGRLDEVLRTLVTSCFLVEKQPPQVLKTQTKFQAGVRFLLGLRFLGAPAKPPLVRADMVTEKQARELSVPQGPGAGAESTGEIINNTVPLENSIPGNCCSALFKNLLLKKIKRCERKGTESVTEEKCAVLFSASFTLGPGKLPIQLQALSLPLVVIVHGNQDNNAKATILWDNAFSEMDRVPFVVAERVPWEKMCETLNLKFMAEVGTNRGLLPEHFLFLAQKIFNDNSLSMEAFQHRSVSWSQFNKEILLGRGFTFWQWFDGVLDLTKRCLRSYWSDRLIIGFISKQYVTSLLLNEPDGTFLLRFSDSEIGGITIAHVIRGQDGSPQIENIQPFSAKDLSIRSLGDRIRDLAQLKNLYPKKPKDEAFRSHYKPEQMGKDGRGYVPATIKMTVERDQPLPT
Method in brief: (§2)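 Purified recombinant human STAT proteins were biotinylated, then direct binding of the test compound was measured by Bio-Layer Interferometry to give Kd.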

STAT4 = STAT4 (Homo sapiens, UniProt Q14765); experiment: Bio-Layer Interferometry binding, STAT4
Sequence of STAT4 (Q14765 133-705): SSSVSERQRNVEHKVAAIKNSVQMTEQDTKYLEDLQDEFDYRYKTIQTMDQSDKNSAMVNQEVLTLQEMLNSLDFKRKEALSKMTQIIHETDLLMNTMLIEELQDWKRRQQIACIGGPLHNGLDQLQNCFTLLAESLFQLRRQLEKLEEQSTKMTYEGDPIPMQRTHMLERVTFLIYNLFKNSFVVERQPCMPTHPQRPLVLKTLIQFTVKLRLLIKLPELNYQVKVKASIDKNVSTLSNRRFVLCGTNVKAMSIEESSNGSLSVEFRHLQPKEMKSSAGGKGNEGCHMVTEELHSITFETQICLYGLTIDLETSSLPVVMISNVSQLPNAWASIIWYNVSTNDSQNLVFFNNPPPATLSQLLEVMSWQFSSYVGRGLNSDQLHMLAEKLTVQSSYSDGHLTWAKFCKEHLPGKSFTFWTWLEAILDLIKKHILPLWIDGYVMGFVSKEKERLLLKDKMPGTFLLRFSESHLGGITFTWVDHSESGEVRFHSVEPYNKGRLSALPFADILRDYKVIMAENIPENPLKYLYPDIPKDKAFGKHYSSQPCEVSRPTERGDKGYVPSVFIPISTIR
Method in brief: as §2

STAT5B = STAT5B (Homo sapiens, UniProt P51692); experiment: Bio-Layer Interferometry binding, STAT5B
Sequence of STAT5B (P51692 138-710): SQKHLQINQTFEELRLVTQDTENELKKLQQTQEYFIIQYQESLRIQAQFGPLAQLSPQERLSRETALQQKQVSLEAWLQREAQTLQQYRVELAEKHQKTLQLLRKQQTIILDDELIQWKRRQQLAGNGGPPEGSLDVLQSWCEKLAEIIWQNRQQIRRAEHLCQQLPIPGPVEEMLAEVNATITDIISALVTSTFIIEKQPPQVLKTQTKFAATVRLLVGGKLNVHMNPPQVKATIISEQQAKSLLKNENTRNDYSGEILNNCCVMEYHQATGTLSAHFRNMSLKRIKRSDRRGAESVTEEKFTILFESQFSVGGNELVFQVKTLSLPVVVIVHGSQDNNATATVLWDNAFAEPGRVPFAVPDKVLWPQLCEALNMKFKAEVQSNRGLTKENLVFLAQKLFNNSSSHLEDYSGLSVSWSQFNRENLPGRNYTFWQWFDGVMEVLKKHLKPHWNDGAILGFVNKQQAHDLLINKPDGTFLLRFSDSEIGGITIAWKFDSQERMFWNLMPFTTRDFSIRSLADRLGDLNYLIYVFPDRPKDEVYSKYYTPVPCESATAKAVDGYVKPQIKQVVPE
Method in brief: as §2

MOLM-16 = experiment: 4-day CellTiter Glo cell viability assay, MOLM-16; format: cell-based; details: Homo sapiens, MOLM16, 96 h, read-out: IC50, growth inhibition
STAT3 target genes = experiment: qRT-PCR of STAT3 target genes in MOLM-16 cells; format: cell-based, human; details: MOLM-16, 1 μM, 8 hr
STAT5A = STAT5A (Homo sapiens, UniProt P42229); experiment: Bio-Layer Interferometry binding, STAT5A
Method in brief: as §2

[4] = test system: MOLM-16 and SU-DHL-1 cell lines; experiment: Cell cycle analysis by flow cytometry; format: cell-based, human; details: 1 μM, 48 hr
Method in brief: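 After treatment, cells were washed twice in cold PBS and fixed overnight in 50% ethanol. They were stained 1 hr at 4°C with PI (50 μg/ml) plus DNase-free RNase A (0.2 μg/ml), then analysed by flow cytometry.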

STAT3 [5] = biological target: T1, STAT3; experiment: Bio-Layer Interferometry binding, STAT3
Method in brief: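 Recombinant human STAT3 was biotinylated and binding measured by Bio-Layer Interferometry for Kd. Selectivity was taken from Kd values against other STATs.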
Target sequence in this assay (P40763 127-688): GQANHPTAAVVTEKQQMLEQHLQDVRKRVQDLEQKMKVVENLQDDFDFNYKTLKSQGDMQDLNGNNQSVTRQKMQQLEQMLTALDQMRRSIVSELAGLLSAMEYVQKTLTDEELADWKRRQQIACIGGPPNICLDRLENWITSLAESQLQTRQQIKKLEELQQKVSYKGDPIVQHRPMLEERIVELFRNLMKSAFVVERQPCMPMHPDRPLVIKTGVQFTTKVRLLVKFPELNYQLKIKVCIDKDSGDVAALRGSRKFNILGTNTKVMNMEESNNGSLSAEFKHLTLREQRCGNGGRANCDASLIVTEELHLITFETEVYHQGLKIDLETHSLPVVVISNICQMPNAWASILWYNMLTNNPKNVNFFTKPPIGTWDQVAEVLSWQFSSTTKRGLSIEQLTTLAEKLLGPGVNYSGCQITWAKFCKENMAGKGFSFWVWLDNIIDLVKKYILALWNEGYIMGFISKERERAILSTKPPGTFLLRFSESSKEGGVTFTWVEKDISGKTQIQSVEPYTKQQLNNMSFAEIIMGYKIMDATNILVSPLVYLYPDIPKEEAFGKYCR

[6] = Pharmacokinetics in tumor-bearing mice; format: in vivo, NOD/SCID female mice; details: single i.v. dose 25 mg/kg; 1, 3 and 6 hr
Method in brief: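 In NOD/SCID female mice with subcutaneous MOLM-16 xenografts, mice were dosed i.v. Blood and tissues were collected at the indicated times, and drug levels were measured by a pharmacokinetics core.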

mutated STAT3 proteins [7] = biological target: mutated STAT3 proteins (Homo sapiens, UniProt P40763, Y705F); experiment: Degradation of mutated STAT3 proteins in cells; format: cell-based; details: DLD-1/STAT3 Y705F/Y705F cells, 1 μM, 24 hr
Sequence of mutated STAT3 proteins (Homo sapiens, UniProt P40763, Y705F) (Q96SW2 whole entry): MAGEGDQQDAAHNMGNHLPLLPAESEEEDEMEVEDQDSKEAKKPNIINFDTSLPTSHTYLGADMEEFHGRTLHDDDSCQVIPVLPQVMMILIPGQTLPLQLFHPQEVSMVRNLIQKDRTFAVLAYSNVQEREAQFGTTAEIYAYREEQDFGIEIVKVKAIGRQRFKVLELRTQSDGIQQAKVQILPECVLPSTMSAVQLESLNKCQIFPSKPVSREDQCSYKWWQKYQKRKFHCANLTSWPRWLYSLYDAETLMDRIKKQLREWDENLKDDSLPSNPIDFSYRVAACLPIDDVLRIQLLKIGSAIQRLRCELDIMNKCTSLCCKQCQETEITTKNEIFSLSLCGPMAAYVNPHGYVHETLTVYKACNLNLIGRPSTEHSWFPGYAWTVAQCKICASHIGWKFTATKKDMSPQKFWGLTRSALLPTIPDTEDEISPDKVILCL
Sequence of mutated STAT3 proteins (Homo sapiens, UniProt P40763, Y705F) (P40763 2-770 Y705F): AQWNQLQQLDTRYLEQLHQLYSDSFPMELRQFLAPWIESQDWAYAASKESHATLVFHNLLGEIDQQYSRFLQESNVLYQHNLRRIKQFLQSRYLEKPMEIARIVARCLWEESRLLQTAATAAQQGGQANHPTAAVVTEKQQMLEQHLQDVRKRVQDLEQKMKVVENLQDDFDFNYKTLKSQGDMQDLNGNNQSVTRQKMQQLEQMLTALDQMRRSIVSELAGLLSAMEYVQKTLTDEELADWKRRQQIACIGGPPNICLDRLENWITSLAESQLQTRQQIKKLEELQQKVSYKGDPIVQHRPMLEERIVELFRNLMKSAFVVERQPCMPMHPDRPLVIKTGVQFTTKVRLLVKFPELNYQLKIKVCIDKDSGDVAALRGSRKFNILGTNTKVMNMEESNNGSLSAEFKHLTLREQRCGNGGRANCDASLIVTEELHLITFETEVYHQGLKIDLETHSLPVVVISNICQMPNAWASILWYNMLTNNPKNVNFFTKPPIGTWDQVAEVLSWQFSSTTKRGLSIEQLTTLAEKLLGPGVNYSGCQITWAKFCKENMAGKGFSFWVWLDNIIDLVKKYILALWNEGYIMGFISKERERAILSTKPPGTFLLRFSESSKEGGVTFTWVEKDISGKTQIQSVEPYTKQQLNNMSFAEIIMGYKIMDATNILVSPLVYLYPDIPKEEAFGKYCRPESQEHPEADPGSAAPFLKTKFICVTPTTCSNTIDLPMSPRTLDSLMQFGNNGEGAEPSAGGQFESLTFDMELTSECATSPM

mutated STAT3 proteins [8] = experiment: Degradation of mutated STAT3 proteins in cells; format: cell-based, human
MOLM-16 cells = experiment: RNA-seq analysis, MOLM-16; format: cell-based, human
STAT1 = STAT1 (Homo sapiens, UniProt P42224); experiment: Bio-Layer Interferometry binding, STAT1
Sequence of STAT1 (P42224 132-713): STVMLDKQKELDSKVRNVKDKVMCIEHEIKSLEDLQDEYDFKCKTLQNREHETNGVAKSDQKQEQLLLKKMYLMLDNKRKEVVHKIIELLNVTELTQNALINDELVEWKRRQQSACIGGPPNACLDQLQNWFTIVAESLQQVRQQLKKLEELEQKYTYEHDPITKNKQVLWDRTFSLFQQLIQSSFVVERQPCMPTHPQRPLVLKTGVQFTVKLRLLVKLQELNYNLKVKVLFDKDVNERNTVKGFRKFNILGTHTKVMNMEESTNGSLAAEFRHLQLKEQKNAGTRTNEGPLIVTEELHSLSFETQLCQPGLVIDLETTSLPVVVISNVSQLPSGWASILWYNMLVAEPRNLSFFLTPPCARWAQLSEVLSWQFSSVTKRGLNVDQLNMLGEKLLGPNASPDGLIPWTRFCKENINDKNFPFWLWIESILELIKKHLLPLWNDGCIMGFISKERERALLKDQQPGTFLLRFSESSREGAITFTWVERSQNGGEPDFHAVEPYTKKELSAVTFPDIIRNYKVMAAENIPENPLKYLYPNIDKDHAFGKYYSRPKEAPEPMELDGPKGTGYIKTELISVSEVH
Method in brief: as §2

[9] = test system: DNA binding activities of STAT1, STAT5A or STAT5B; experiment: STAT1, STAT5A, STAT5B DNA binding activity assay; format: cell-based, human; details: MOLM-16
Method in brief: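 Nuclear extraction: cells were swelled 15 min on ice in hypotonic HEPES pH 7.9/10 mM KCl buffer with DTT and phosphatase/protease inhibitors. NP-40 was added (0.5% final), and nuclei were extracted 15 min at 4°C in 0.4 M NaCl HEPES buffer, then cleared at 5,000 × g. ELISA: 5 μg extract was bound 1 hr at room temperature in TransAM STAT ELISA wells. Wells then received STAT antibody (1:1000, 1 hr), HRP secondary (1 hr) and colour development.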

[10] = 100 mg/kg weekly or 50 mg/kg twice weekly for 4 weeks

NC(=O)CC[C@H](NC(=O)[C@@H]1CC[C@@H]2CCN(C(=O)CCCCCC#Cc3cccc4c3CN(C3CCC(=O)NC3=O)C4=O)C[C@H](NC(=O)c3cc4cc(C(F)(F)P(=O)(O)O)ccc4[nH]3)C(=O)N21)C(=O)NC(c1ccccc1)c1ccccc1 (stereo partly drawn) [SD-36, ((2-(((5S,8S,10aR)-8-(((S)-5-amino-1-(benzhydrylamino)-1,5-dioxopentan-2-yl)carbamoyl)-3-(8-(2-(2,6-dioxopiperidin-3-yl)-1-oxoisoindolin-4-yl)oct-7-ynoyl)-6-oxodecahydropyrrolo[1,2-a][1,5]diazocin-5-yl)carbamoyl)-1H-indol-5-yl)difluoromethyl)phosphonic acid]
effect on other STATs ([1]; MOLM-16 and SU-DHL-1 cells): without effect on other STATs
degradation of STAT1, STAT4 and other STATs ([1]; human PBMCs, 24 hr): failed to degrade
weight loss or other signs of toxicity [2]: no significant weight loss
mouse STAT3 protein in liver, spleen, heart and kidney (mouse STAT3 protein): profound and durable depletion
persistence of regression after cessation of treatment (MOLM-16 tumors; [10]): at least 2 weeks
tumor response (MOLM-16 tumors; [10]): complete tumor regression
tumor growth (MOLM-16 tumors; 25 and 50 mg/kg weekly for 4 weeks): effectively inhibited tumor growth
STAT3 protein depleted (STAT3 [3]; DEL, 250 nM, 7 hr): > 50%
STAT3 protein depleted (STAT3 [3]; KI-JK, 250 nM, 7 hr): > 50%
levels of activated pSTAT3 (Y705) (STAT3 [3]; MOLM-16, 0.25 μM): effectively reduced
STAT3 protein depleted (STAT3 [3]; MOLM-16, 250 nM, 4 hr): > 90%
cellular STAT3 protein in SD-36 insensitive cell lines (STAT3 [3]; SD-36 insensitive cell lines): effectively depleted
STAT3 protein depleted (STAT3 [3]; SU-DHL-1, 250 nM, 7 hr): > 50%
hook effect (STAT3 [3]; concentrations as high as 10 μM, all cell lines tested): not observed
levels of STAT3 protein in PBMCs (STAT3 [3]; human PBMCs, 24 hr): potently and effectively reduced
Kd (STAT6): > 10000 nM
Kd (STAT4): 1000 to 2000 nM
Kd (STAT5B): > 10000 nM
IC50 (MOLM-16): 35 nM
expression of a set of STAT3 target genes (STAT3 target genes): significantly down-regulated
Kd (STAT5A): ~5000 nM
cell cycle effect [4]: profound G1 arrest
Kd (STAT3 [5]): ~50 nM
binding selectivity for STAT3 over STAT1 and STAT4 (STAT3 [5]; BLI Kd): approximately 20 fold
drug exposure in plasma, tumor tissues and several organs [6]: good drug exposure
degradation of homozygous Y705F mutant STAT3 (mutated STAT3 proteins [7]): effectively degrades
degradation of endogenous D661Y and K658R mutant STAT3 (mutated STAT3 proteins [8]; 1 μM, 24 hr): efficiently degrades
degradation of STAT3 with mutations of Arg609 or Ser611/Ser613 (mutated STAT3 proteins [8]; transfected MDA-MB-231, 1 μM, 16 hr): resistant to degradation
genes down-regulated by ≥2-fold (p≤0.05) (MOLM-16 cells; MOLM-16, 1 μM, 8 hr): 125 genes
genes up-regulated by ≥2-fold (p≤0.05) (MOLM-16 cells; MOLM-16, 1 μM, 8 hr): 34 genes
genes down-regulated ≥2-fold (p≤0.05) (MOLM-16 cells; MOLM-16, 24 hr): 301 genes
genes up- or down-regulated ≥2-fold (p≤0.05), total (MOLM-16 cells; MOLM-16, 24 hr): 348 genes
genes up-regulated ≥2-fold (p≤0.05) (MOLM-16 cells; MOLM-16, 24 hr): 47 genes
Kd (STAT1): 1000 to 2000 nM
DNA binding activities of STAT1, STAT5A or STAT5B [9]: no significant effect
